The target of test [1] is T1, C-C chemokine receptor type 3 (Homo sapiens) (UniProt P51677).
T1 sequence (whole entry): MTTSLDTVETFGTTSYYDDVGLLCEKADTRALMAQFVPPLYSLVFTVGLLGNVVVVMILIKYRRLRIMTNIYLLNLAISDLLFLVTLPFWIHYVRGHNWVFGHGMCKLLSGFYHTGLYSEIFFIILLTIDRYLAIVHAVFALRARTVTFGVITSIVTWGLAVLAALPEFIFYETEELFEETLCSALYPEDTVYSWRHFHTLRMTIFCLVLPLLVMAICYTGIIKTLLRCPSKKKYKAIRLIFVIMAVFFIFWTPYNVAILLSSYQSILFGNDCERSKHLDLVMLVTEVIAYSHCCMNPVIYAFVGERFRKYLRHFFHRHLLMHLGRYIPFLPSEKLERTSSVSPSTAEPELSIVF
Kind of test: Agonist activity at human recombinant CCR3 expressed in eosinophils. Format: functional. In a few lines: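 Gated autofluorescence forward scatter (shape change) assay. Granulocytes from healthy-donor blood were isolated on plasma/Percoll gradients and pre-incubated at 5×10^6 cells/ml for 30 min at room temperature in GAFS buffer (PBS, 0.9 mM CaCl2, 0.5 mM MgCl2, 10 mM HEPES, 10 mM glucose, 0.1% BSA). Cells were exposed to varying compound concentrations for 4 min at 37°C, chilled, fixed and read by flow cytometry.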

The target in test [2] is T1, C-C chemokine receptor type 3 (Homo sapiens). Nature of the test: Agonist activity at human recombinant CCR3 expressed in mouse L1.2 cells assessed as induction of chemotaxis. Format: functional, cell-based. The method in brief:
(§1)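 L1.2 cells transfected with CCR3 (stable line kept in 1 mg/ml G-418, or transient electroporation at 1 μg DNA/1 × 10^6 cells, then overnight 10 mM sodium butyrate). Duplicate agonist concentrations in RPMI/0.1% BSA were placed in the lower wells and 2 × 10^5 cells on the upper filter (5 μm pores). After 5 h at 37°C, 5% CO2, migrated cells were counted by hemocytometer and expressed as % migrating.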

Test [3] has the same target. Nature of the test: Agonist activity at human recombinant CCR3 expressed in mouse L1.2 cells assessed as receptor internalization at 10 uM after 20 mins by flow cytometry. (In general: Flow cytometry measures light scatter and fluorescence of single cells or particles in a stream.)
Test [4] has as its system T2, C-C chemokine receptor type 3 (Homo sapiens), P51677 [Y113A].
T2 sequence (whole entry): T1 sequence (whole entry) with Y113A
Nature of the test: Agonist activity at human recombinant CCR3 Y113A mutant expressed in mouse L1.2 cells assessed as induction of chemotaxis. Format: functional, cell-based. The method in brief:
as §1

For test [5], the system named is T3, C-C chemokine receptor type 3 (Homo sapiens), P51677 [E287Q].
T3 sequence (whole entry): T1 sequence (whole entry) with E287Q
Kind of test: Agonist activity at human recombinant CCR3 E287Q mutant expressed in mouse L1.2 cells assessed as induction of chemotaxis. Format: functional, cell-based. The method in brief:
as §1

For test [6], the system named is T4, C-C chemokine receptor type 3 (Homo sapiens), P51677 [Y41A].
T4 sequence (whole entry): T1 sequence (whole entry) with Y41A
Kind of test: Agonist activity at human recombinant CCR3 Y41A mutant expressed in mouse L1.2 cells assessed as induction of chemotaxis. Format: functional, cell-based. In a few lines: as §1

For test [7], the target named is T1, C-C chemokine receptor type 3 (Homo sapiens). Kind of test: Reduction of human recombinant CCR3 expression in mouse L1.2 cells relative to control. Set-up: scale not given: the % may be the effect or the level left. Format: cell-based. The method in brief:
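In duplicate, 1 × 10^6 CCR3-L1.2 cells in ice-cold medium were warmed to 37°C for 20 min, then given stimulus (100 nM CCL11 or 10 μM compound) for 20 min; ice-held tubes and a buffer tube served as controls. Surface CCR3 was measured by anti-CCR3 flow cytometry as mean fluorescence minus isotype, expressed as % of buffer-treated cells.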

Each structure is given as a SMILES string. Changes are numbered by the printed parent chain. Calls of active or inactive are those of the source. No cut-off for these calls is given here.

As to `O=C(Cc1cccc2occc12)Nc1cc[n+](CCCc2ccccc2)c(Br)c1`, the Activity result in test [1] was “Dose-dependent effect”; in test [2] it was “Dose-dependent effect”; in test [7] it was 59.4%. Moreover, the outcome in test [3] was Active. The outcome in test [4], in test [5] and in test [6] was inactive.

These data come from ChEMBL document CHEMBL1156489, “Small molecule receptor agonists and antagonists of CCR3 provide insight into mechanisms of chemokine receptor activation” (J Biol Chem, 2007).
